What was measured:
[1] = biological target: T1, Ribosomal protein S6 kinase beta-1 (Homo sapiens, UniProt P23443); test: Inhibition of p70S6K-mediated ribosomal protein S6 phosphorylation in human PC3 cells after 3 hrs by chemiluminescence assay; assay type: cell-based, PC-3
How it was run: (§1)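 A549 or PC-3 cells seeded at 7.5 × 10³ cells/well in DMEM with heat-inactivated 10% FBS, 1% penicillin–streptomycin, 1% non-essential amino acids, grown 48 h at 37 °C, 5% CO₂. Treated 3 h with compound at 1.2–300 nM, triplicate, 0.2% DMSO final. Fixed in 4% formaldehyde, blocked, probed with anti-phospho-S6 (Ser240/244) and anti-total-S6 overnight at 4 °C, chemiluminescent read-out.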

[2] = biological target: T1, Ribosomal protein S6 kinase beta-1; test: Inhibition of p70S6K after 3 hrs by luciferase based chemiluminescence assay
[3] = biological target: T2, RAC-alpha serine/threonine-protein kinase (Homo sapiens, UniProt P31749); test: Inhibition of AKT1-mediated GSK3beta phosphorylation in human PC3 cells after 3 hrs by chemiluminescence assay; assay type: cell-based, PC-3
How it was run: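 PC-3 cells seeded at 7.5 × 10³ cells/well, grown 24 h, then serum-starved 24 h. Compound treatment 3 h in triplicate (0.2% DMSO final), followed by 100 ng/ml IGF1 for 30 min. Fixed and processed as a cell ELISA using anti-phospho-GSK3β (S9) and anti-total-GSK3β antibodies, chemiluminescent read-out.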

[4] = biological target: T1, Ribosomal protein S6 kinase beta-1; test: Inhibition of p70S6K-mediated ribosomal protein S6 phosphorylation in human A549 cells after 3 hrs by chemiluminescence assay; assay type: cell-based; how it was run: as §1
[5] = biological target: T2, RAC-alpha serine/threonine-protein kinase; test: Inhibition of AKT1 after 3 hrs by luciferase based chemiluminescence assay
[6] = Cmax in rat at 2.5 mg/kg, po; assay type: ADME, organism-based; design: dose 2.5 mg/kg, route oral; settings: in vivo
[7] = Cmax in rat at 2.5 mg/kg, iv; assay type: ADME, organism-based; design: dose 2.5 mg/kg, route intravenous; settings: in vivo
[8] = Plasma concentration in mouse at 100 mg/kg after 1 hr; assay type: ADME, organism-based; design: dose 100 mg/kg
How it was run: (§2)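 Mouse plasma levels measured 1 and 4 h after a 100 mg/kg dose.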

[9] = Half life in rat at 2.5 mg/kg, po; assay type: ADME, organism-based; design: dose 2.5 mg/kg, route oral; settings: in vivo
[10] = Plasma concentration in mouse at 100 mg/kg after 4 hrs; assay type: ADME, organism-based; design: dose 100 mg/kg; how it was run: as §2
[11] = Half life in rat at 2.5 mg/kg, iv; assay type: ADME, organism-based; design: dose 2.5 mg/kg, route intravenous; settings: in vivo
[12] = Volume of distribution in rat at 2.5 mg/kg; assay type: ADME, organism-based; design: dose 2.5 mg/kg; settings: in vivo
[13] = Oral bioavailability in rat at 2.5 mg/kg; assay type: ADME, organism-based; settings: in vivo
Rattus norvegicus [14] = test: Dose normalized AUC in rat at 2.5 mg/kg, po; assay type: ADME, organism-based; design: dose 2.5 mg/kg, route oral; settings: in vivo
[15] = Clearance in rat at 2.5 mg/kg; assay type: ADME, organism-based; design: dose 2.5 mg/kg; settings: in vivo
Rattus norvegicus [16] = test: Dose normalized AUC in rat at 2.5 mg/kg, iv; assay type: ADME, organism-based; design: dose 2.5 mg/kg, route intravenous; settings: in vivo

T2 sequence (P31749 whole entry): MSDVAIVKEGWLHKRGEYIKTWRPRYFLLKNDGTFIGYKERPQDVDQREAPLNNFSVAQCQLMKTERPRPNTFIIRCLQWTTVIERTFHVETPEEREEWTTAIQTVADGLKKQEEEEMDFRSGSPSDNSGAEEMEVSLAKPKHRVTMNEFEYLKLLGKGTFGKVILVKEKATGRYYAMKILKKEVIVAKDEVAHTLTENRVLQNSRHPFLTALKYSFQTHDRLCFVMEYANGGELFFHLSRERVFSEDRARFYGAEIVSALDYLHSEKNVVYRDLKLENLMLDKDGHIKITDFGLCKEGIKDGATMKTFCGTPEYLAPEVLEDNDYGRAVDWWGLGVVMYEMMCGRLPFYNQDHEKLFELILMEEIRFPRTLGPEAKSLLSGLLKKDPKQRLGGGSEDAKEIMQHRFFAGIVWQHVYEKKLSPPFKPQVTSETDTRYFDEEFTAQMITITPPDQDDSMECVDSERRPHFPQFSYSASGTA
T1 sequence (P23443 whole entry): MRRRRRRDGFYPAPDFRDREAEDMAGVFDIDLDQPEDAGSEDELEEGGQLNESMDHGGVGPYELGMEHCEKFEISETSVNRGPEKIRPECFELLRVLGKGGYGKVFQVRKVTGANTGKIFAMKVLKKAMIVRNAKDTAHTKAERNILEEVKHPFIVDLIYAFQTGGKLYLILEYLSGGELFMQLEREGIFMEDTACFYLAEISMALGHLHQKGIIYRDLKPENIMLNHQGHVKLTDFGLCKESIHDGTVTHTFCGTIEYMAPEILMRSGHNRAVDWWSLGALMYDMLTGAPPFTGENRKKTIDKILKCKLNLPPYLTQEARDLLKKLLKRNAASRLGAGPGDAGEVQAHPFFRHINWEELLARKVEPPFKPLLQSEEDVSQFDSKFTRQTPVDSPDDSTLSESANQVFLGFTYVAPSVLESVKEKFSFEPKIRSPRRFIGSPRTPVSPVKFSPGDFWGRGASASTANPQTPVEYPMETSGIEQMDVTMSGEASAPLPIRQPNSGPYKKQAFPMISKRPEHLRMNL

SMILES	IC50 [1] [nM]	IC50 [2] [nM]	IC50 [3] [nM]	IC50 [4] [nM]	IC50 [5] [nM]	Cmax [6] [nM]	Cmax [7] [nM]	concentration at 1 h [8] [nM]	half-life [9] [h]	concentration at 4 h [10] [nM]	half-life [11] [h]	Vd [12] [L/kg]	bioavailability [13] [%]	AUC/dose (Rattus norvegicus [14]) [µM·kg·h/mg]	clearance [15] [mL/min/kg]	AUC/dose (Rattus norvegicus [16]) [µM·kg·h/mg]
Cc1c(NCCN2CCCC2)cc(C(=O)Nc2ccccc2)cc1N1CCN(c2ncnc3[nH]nc(Br)c23)CC1	190	1	7810	14	13	–	–	–	–	–	–	–	–	–	–	–
Cc1c(NCCN2CCCC2)cc(COCC(F)(F)F)cc1N1CCN(c2ncnc3[nH]nc(Br)c23)CC1	66	2	730	17	8	20	390	1200	1.4	1200	2.1	9.7	11	0.05	63.5	0.43
Cc1c(NCCN2CCCC2)cc(CCC(C)(C)C)cc1N1CCN(c2ncnc3[nH]nc(Br)c23)CC1	203	2	1980	116	7	–	–	–	–	–	–	–	–	–	–	–

Reference: ChEMBL document CHEMBL2016487, “Pyrazolopyrimidines as dual Akt/p70S6K inhibitors” (Bioorg Med Chem Lett, 2012)
